Calls of active or inactive are those of the source. No cut-off for these calls is given here.
Key:
MDA-MB-231 [1] = experiment: Antiproliferative activity against human MDA-MB-231 cells assessed as reduction in cell viability measured after 5 days by beckman coulter counting method; assay type: functional, cell-based; settings: MDA-MB-231, 120 h
HeLa = experiment: Antiproliferative activity against human HeLa cells assessed as reduction in cell viability measured after 5 days by beckman coulter counting method; assay type: functional, cell-based; settings: 120 h
MDA-MB-231 [2] = experiment: Cell cycle arrest in human MDA-MB-231 cells assessed as accumulation at S phase at 1 uM measured after 24 hrs by propidium iodide staining based flow cytometry (reference value: 19.84%); assay type: functional
MDA-MB-231 [3] = experiment: Cell cycle arrest in human MDA-MB-231 cells assessed as accumulation at G2 phase at 1 uM measured after 24 hrs by propidium iodide staining based flow cytometry (reference value: 5.77%); assay type: functional
In short: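 MDA-MB-231 cells were seeded at 5 × 10^5 cells/mL and treated for 24 h. They were then trypsinized and washed twice in cold PBS. Cells were resuspended in PBS, stained with PI for 15 min at room temperature in the dark, and analyzed by flow cytometry.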

MDA-MB-231 [4] = experiment: Induction of apoptosis in human MDA-MB-231 cells measured after 24 hrs by annexin V-FITC/propidium iodide staining based flow cytometry; assay type: functional, cell-based; settings: dose 0.1-1 µM
MDA-MB-231 [5] = experiment: Induction of apoptosis in human MDA-MB-231 cells assessed as viable cells at 0.1 uM measured after 24 hrs by annexin V-FITC/propidium iodide staining based flow cytometry (reference value: 90.9%); assay type: functional; settings: read-out: Activity
MDA-MB-231 [6] = experiment: Induction of apoptosis in human MDA-MB-231 cells assessed as early apoptotic cells at 0.1 uM measured after 24 hrs by annexin V-FITC/propidium iodide staining based flow cytometry (reference value: 1.49%); assay type: functional
MDA-MB-231 [7] = experiment: Induction of apoptosis in human MDA-MB-231 cells assessed as late apoptotic cells at 0.1 uM measured after 24 hrs by annexin V-FITC/propidium iodide staining based flow cytometry (reference value: 2.84%); assay type: functional
MDA-MB-231 [8] = experiment: Induction of apoptosis in human MDA-MB-231 cells assessed as necrotic cells at 0.1 uM measured after 24 hrs by annexin V-FITC/propidium iodide staining based flow cytometry (reference value: 4.74%); assay type: functional
MDA-MB-231 [9] = experiment: Induction of apoptosis in human MDA-MB-231 cells assessed as early apoptotic cells at 1 uM measured after 24 hrs by annexin V-FITC/propidium iodide staining based flow cytometry (reference value: 1.49%); assay type: functional
MDA-MB-231 [10] = experiment: Induction of apoptosis in human MDA-MB-231 cells assessed as late apoptotic cells at 1 uM measured after 24 hrs by annexin V-FITC/propidium iodide staining based flow cytometry (reference value: 2.84%); assay type: functional
MDA-MB-231 [11] = experiment: Induction of apoptosis in human MDA-MB-231 cells assessed as necrotic cells at 1 uM measured after 24 hrs by annexin V-FITC/propidium iodide staining based flow cytometry (reference value: 4.74%); assay type: functional
[12] = Acute toxicity in Kunming mouse assessed as mortality at 10 to 40 mg/kg, ip administered as single dose; assay type: organism-based; settings: in vivo, dose 10-40 mg/kg
In short: (§1)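 Kunming mice in four groups (n = 8, half male, half female) got one intraperitoneal dose of 10, 20 or 40 mg/kg, or vehicle. Body weights were recorded daily after dosing. Eyes, skin and fur were checked for clinical signs. Mortality was recorded. Mice were dissected to look for ascites and to assess liver volume.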

[13] = Acute toxicity in ip dosed Kunming mouse administered as single dose; assay type: organism-based; settings: in vivo; in short: as §1
[14] = Acute toxicity in Kunming mouse assessed as clinical change in skin at 40 mg/kg, ip administered as single dose; assay type: organism-based; settings: in vivo; in short: as §1
[15] = Acute toxicity in Kunming mouse assessed as clinical change in fur at 40 mg/kg, ip administered as single dose; assay type: organism-based; settings: in vivo; in short: as §1
[16] = Acute toxicity in Kunming mouse assessed as body weight loss at 40 mg/kg, ip administered as single dose; assay type: organism-based; settings: in vivo; in short: as §1
[17] = Acute toxicity in Kunming mouse assessed as development of ascites at 40 mg/kg, ip administered as single dose; assay type: organism-based; settings: in vivo; in short: as §1
4T1 [18] = experiment: Antitumor activity against mouse 4T1 cells implanted in mouse assessed as tumor growth inhibition at 1 mg/kg, ip administered daily for 12 days relative to control; assay type: functional; settings: 4T1, ip, 288 h, time 12 day, read-out: TGI
In short: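 Mice bearing orthotopic 4T1 tumors were randomized into 4 groups (n = 6) once tumors reached about 100 mm2. Groups received vehicle, test compound at 1 or 2 mg/kg, or doxorubicin at 1 mg/kg, given i.p. every day. Body weight and tumor volume were recorded daily. Tumors were excised and weighed at the end, and inhibition was calculated against the saline control.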

4T1 [19] = experiment: Antitumor activity against mouse 4T1 cells implanted in mouse assessed as tumor growth inhibition at 2 mg/kg, ip administered daily for 12 days relative to control; assay type: functional; settings: 4T1, ip, 288 h, time 12 day, read-out: TGI
In short: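 Orthotopic 4T1 tumor-bearing mice were randomized into four groups (n = 6) once tumors reached about 100 mm2. Groups received vehicle (saline), test compound at 1 or 2 mg/kg, or doxorubicin 1 mg/kg, all intraperitoneally every day. Tumor volume and body weight were measured daily. Inhibition ratio was computed against saline at study end, and tumors were weighed.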

[20] = Toxicity in mouse implanted with mouse 4T1 cells assessed as extramedullary hematopoiesis in spleen at 2 mg/kg, ip administered daily for 12 days measured post last dose by H and E staining based microscopic analysis; assay type: organism-based; settings: in vivo, 288 h, time 12 day
In short: (§2)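 Orthotopic 4T1-bearing mice (n = 6 per group) were dosed i.p. daily with vehicle, compound at 1 or 2 mg/kg, or doxorubicin at 1 mg/kg. At the end of treatment, tumors and major organs (liver, spleen) were harvested and photographed. Sections were H&E stained and examined by microscope.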

[21] = Toxicity in mouse implanted with mouse 4T1 cells assessed as extramedullary hematopoiesis in liver at 2 mg/kg, ip administered daily for 12 days measured post last dose by H and E staining based microscopic analysis; assay type: organism-based; settings: in vivo, 288 h, time 12 day; in short: as §2
4T1 [22] = experiment: Induction of apoptosis in mouse 4T1 cells implanted in mouse at 2 mg/kg, ip administered daily for 12 days measured post last dose by H and E staining based microscopic analysis; assay type: functional, organism-based; settings: time 12.0 day; in short: as §2
Aurora kinase A = biological target: T1, Aurora kinase A (Homo sapiens, UniProt O14965); experiment: Inhibition of AURKA (unknown origin)
T1 sequence (O14965 whole entry): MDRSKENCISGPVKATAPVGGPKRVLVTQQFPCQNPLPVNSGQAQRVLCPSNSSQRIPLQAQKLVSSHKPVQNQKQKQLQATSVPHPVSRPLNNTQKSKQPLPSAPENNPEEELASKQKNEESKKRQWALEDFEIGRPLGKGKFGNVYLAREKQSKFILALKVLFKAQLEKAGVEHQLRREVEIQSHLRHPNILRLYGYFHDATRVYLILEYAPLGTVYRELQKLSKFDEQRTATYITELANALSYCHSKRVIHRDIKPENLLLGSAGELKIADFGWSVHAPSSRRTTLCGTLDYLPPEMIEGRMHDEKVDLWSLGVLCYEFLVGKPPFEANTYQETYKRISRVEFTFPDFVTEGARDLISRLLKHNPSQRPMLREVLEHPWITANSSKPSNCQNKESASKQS
In short: (§3)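 Kinase inhibition was measured in two independent repeats, and IC50 is reported as their average with SD.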

[23] = biological target: Mitogen-activated protein kinase 10 (Homo sapiens, UniProt P53779); experiment: Inhibition of MAPK10 (unknown origin); in short: as §3
Sequence of Mitogen-activated protein kinase 10 (P53779 whole entry): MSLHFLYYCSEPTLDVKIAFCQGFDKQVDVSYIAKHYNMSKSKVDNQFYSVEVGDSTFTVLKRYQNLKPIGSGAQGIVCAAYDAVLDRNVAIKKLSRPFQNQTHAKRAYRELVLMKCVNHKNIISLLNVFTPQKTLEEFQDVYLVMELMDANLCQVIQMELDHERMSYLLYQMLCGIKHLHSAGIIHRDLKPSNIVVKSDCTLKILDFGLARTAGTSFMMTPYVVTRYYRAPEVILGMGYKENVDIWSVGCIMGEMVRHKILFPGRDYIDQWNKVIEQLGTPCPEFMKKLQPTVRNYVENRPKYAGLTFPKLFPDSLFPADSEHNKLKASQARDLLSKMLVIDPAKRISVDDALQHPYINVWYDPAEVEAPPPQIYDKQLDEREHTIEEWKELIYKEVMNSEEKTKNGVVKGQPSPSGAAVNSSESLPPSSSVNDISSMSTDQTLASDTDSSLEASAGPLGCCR

[24] = biological target: Tyrosine-protein kinase JAK2 (Homo sapiens, UniProt O60674); experiment: Inhibition of JAK2 (unknown origin); in short: as §3
Sequence of Tyrosine-protein kinase JAK2 (O60674 whole entry): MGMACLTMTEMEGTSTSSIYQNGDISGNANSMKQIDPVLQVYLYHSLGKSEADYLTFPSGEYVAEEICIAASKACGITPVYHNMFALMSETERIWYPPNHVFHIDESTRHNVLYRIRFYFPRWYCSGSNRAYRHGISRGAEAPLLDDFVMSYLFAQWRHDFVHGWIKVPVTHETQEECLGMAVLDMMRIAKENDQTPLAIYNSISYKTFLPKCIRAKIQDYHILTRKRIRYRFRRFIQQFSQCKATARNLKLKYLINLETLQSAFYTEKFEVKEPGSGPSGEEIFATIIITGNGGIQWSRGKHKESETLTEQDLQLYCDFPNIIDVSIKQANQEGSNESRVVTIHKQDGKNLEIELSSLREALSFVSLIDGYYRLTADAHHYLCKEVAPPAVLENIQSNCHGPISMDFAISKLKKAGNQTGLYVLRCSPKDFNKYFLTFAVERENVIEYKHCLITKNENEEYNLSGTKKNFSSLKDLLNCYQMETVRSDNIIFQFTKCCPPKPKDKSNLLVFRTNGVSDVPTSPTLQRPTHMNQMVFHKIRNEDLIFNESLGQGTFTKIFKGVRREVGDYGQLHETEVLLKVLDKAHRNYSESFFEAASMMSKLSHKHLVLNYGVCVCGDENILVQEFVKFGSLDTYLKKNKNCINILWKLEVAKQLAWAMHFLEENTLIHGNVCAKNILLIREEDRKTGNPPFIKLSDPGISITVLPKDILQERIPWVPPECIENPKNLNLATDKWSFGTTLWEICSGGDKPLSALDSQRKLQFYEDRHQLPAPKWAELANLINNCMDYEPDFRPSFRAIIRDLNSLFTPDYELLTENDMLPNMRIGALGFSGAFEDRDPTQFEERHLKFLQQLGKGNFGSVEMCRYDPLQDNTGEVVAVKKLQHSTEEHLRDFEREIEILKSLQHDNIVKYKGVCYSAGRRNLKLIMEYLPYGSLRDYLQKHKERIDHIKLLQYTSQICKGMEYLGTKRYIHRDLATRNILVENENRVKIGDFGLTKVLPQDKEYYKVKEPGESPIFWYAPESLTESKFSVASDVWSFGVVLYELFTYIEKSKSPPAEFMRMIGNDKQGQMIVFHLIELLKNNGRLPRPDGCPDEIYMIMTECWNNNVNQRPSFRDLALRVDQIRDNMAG

O=C1C=CC2(C=C1)OCC(=O)N2c1nc(-c2cccc3ccccc23)nn1-c1ccccc1
IC50 (MDA-MB-231 [1]): 0.05 µM
IC50 (HeLa): 0.07 µM
Activity (MDA-MB-231 [2]): 36.99%
Activity (MDA-MB-231 [3]): 23.87%
Activity (MDA-MB-231 [4]): Dose-dependent effect
viability at 0.1 µM (MDA-MB-231 [5]): 90.8%
Activity (MDA-MB-231 [6]): 1.32%
Activity (MDA-MB-231 [7]): 2.69%
Activity (MDA-MB-231 [8]): 5.16%
Activity (MDA-MB-231 [9]): 22.2%
Activity (MDA-MB-231 [10]): 29%
Activity (MDA-MB-231 [11]): 13.1%
Activity [12]: Non-Toxic
MTD [13]: > 40 mg/kg
Activity [14]: Non-Toxic
Activity [15]: Non-Toxic
Activity [16]: Toxic
Activity [17]: Toxic
inhibition in vivo at 1 mg/kg (4T1 [18]): 18.2%
inhibition in vivo at 2 mg/kg (4T1 [19]): 38.8%
Activity [20]: Toxic
Activity [21]: Toxic
Activity (4T1 [22]): Active
IC50 (Aurora kinase A): > 100 µM
IC50 [23]: > 100 µM
IC50 [24]: 59 µM

Reference: ChEMBL document CHEMBL4732107, “Synthesis and anticancer activity evaluation of naphthalene-substituted triazole spirodienones” (Eur J Med Chem, 2021)
